proCasp3 act – activators of human procaspase-3; activation, % at 8.5 µM; recombinant procaspase-3 D3A, Ac-DEVD-pNA absorbance 405 nm; 330,000 tested, 0.11% active;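 active means activation above the mean of all tested compounds plus 3 SD, cut at about 21% in these data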
Target sequence (P42574 whole entry D9A/D28A/D175A): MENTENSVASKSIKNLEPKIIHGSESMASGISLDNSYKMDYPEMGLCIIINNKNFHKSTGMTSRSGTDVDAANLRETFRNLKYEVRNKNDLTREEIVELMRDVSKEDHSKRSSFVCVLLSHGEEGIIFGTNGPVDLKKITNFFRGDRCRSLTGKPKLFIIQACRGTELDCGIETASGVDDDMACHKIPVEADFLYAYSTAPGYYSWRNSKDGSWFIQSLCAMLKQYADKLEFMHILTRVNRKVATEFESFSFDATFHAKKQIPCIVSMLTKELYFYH
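Evaluation: percent activation relative to control range; Material: Procaspase-3 D3A mutant, all three cleavage aspartates alanine; Compound: single dose, 8.5 µM nominal compound, 0.8% DMSO; Replication: one well per compound; Signal: absorbance at 405 nm, 0 and 120 min; Schedule: 1 h preincubation plus 2 h reaction at 25 °C.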
AHR activator – human AHR activation; P35869; 320,000 tested, 2.5% active; AHR-responsive luciferase reporter cells, luminescence; activation, % at 5 µM; in the data active means activation above about 47%
proCasp7 act – counter-screen: procaspase-7 (human) activation; P55210; recombinant procaspase-7, Ac-DEVD-pNA absorbance 405 nm; D23A/D198A/D206A triple mutant, cannot self-cleave; scale: DMSO 0, 5 µM enzyme 100; activation, % at 8.5 µM; 330,000 tested, 0.093% active; AID 463210;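 active means percent activation above the screen-wide mean plus 3 SD, cut at about 25% in these data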
Target sequence (P55210 whole entry D23A/D198A/D206A): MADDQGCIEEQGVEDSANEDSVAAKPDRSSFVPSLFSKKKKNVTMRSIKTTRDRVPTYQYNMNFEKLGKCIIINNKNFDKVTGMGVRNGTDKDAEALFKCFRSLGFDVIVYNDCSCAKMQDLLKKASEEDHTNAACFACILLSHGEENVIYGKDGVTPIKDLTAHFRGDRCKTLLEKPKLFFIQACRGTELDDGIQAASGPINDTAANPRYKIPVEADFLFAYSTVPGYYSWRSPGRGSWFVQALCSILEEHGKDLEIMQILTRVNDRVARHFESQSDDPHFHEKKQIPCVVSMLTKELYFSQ
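Test system: Procaspase-7 triple mutant (PC-7 D3A). Also added: Ac-DEVD-pNA substrate, 400 µM as added. Schedule: 1 h enzyme–compound preincubation and 2 h substrate reaction, both 25 °C. Signal: p-Nitroaniline absorbance at 405 nm, read at 0 and 120 min. Control set: low DMSO alone, high DMSO plus 5 µM PC-7.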
PolyA inh – inhibitors of polyadenylation in S. cerevisiae; activity score, % at 12 µM; 300,000 tested, 0.02% active; S. cerevisiae SKY197-pL101 polyadenylation reporter, beta-gal luminescence; efflux-impaired pdr1/pdr3 knockout yeast; score 100 = 6 SD above DMSO; AID 1875;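 active means lowest replicate activity score at least 50, where 100 means six control SD above control mean; inconclusive means lowest score under 50 but half or more replicates reach 50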;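 further: yeast exposed to compound for 9 h at 30 °C; higher score means more reporter readthrough which indicates perturbed polyadenylation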
Each line names hits and unclear results; the compound was inactive in the other large screens. In the library only some 2.6% were active in any assay of this set; here they are far more common.

N#CCSc1n[nH]c2nc3c(c(=O)n12)C1(CCCC1)Cc1ccccc1-3	AHR activator 51.9
CC(C)C(=O)Nc1cc(-c2nc3ncccc3o2)ccc1Cl	none
N/C(=N\OC(=O)c1cccc2ccccc12)c1ccncc1	AHR activator 67.2
Cc1cc2cccc(C)c2nc1SCC(=O)NNC(=O)c1ccco1	AHR activator 52
c1ccc(-n2ncc3c(N4CCN(CCOc5cccc6ccccc56)CC4)ncnc32)cc1	AHR activator 49.1
OCCNc1nc(Nc2ccccc2)nc(Nc2ccccc2)n1	AHR activator 48
Cc1ccc(-c2nc3n(n2)Cc2ccccc2-3)cc1	none
Cn1nc(N)c2c(-c3ccc(Cl)cc3)c(C#N)c(N)nc21	none
O=C(N/N=C/c1ccc2c(c1)OCO2)C1CC1	AHR activator 67
C=CCn1c(SCC(=O)NCC(c2ccccc2)N(C)C)nnc1C1CCCCC1 (stereo not drawn)	none (no result: PolyA inh)
C=C(C)COc1cc2oc(=O)c(CC(=O)N3C[C@H]4C[C@@H](C3)c3cccc(=O)n3C4)c(C)c2cc1Cl	none
N#Cc1c(-c2ccccc2)cc(-c2ccccc2)nc1SCCC(=O)O	none
CCOC(=O)c1[nH]c2cc3c(cc2c1NC(=O)CN1CC(C)CC(C)C1)OCO3 (stereo not drawn)	AHR activator 56
COc1cccc(C2C(C(=O)Nc3nc4ccccc4s3)=C(C)NC3=C2C(=O)CC(C)(C)C3)c1OC (stereo not drawn)	proCasp3 act 45.1
COc1cc(OC)cc(C(=O)Nc2cccc3cccnc23)c1	AHR activator 50
c1ccc(Nc2nc(-c3ccncc3)nc3ccccc23)cc1	none
CN(C)c1cc(N/N=C/c2ccccc2C(F)(F)F)nc(N(C)C)n1	AHR activator 55
COc1ccc(-c2nc3cccc(C)n3c2NCc2ccco2)cc1OC	AHR activator 57
Cc1ccc(-n2c(O)cnc2Nc2nc(C)cc(C)n2)cc1	none
CCN(C[C@H]1N[C@@](CC)(C(=O)OC)[C@H]2C(=O)N(C)C(=O)[C@@H]12)C(=O)NC(C)C	none (no result: PolyA inh)
Fc1ccc(-c2nc3n(n2)Cc2ccccc2-3)cc1	AHR activator 61
Cc1ccc(NC(=S)N/N=C2\CC(C)(C)Oc3ccc(O)cc32)cc1	AHR activator 70.5
O=C(Nc1cc(Cl)ccc1Cl)c1noc2c1CCCC2	AHR activator 75.1
COc1ccccc1C(=O)N/C(=C/c1ccc(Br)cc1)C(=O)N1CCCC1	none
C=CCn1cc(/C=C2\SC(N3CCOCC3)=NC2=O)c2ccccc21	AHR activator 71
CC(=O)c1cccc(NC(=O)c2ccc(N(C)S(=O)(=O)c3ccc(C)cc3)cc2)c1	AHR activator 47.9
C/C(=C\C(=O)c1ccccc1)Nc1ccc2c(c1)OCO2	AHR activator 47.4
CCCCCCC[N+](CC)(CC)CCCCc1ccc(Cl)cc1	none (no result: PolyA inh)
c1ccc2c(C3=NNC(=NC4CCCCC4)SC3)c[nH]c2c1	AHR activator 57
CC(C)NC(=O)CNc1ccc(C(F)(F)F)cc1[N+](=O)[O-]	AHR activator 52
CC(C)(C)c1ccc(C(CC(=O)O)NC(=O)c2ccccc2F)cc1 (stereo not drawn)	none
Cc1ccccc1-c1nnc(-c2ccccc2)o1	none
CCOc1nc(-c2ccncc2)nc2ccccc12	AHR activator 114
COCCCn1[nH]c2c3c(ccc2c1=O)C(=O)c1ccccc1C3=O	AHR activator 52.3
COc1ccc(OCC(=O)NNC(=O)c2ccccc2OCc2c(C)noc2C)cc1	none
COc1ccc([C@H]2CC(=O)C=C(c3cccc(OC)c3OC)C2)cc1OC	none (no result: PolyA inh)
CN(C)/C=C(\C#N)c1nc2ccccc2[nH]1	none
C(=N\Nc1nc2ccccc2s1)/c1cccs1	AHR activator 76.2
O=C(Nc1ccc2c(c1)OCO2)N1CCCC1	AHR activator 69.9
CCOc1ccc(OCCC(=O)N2CCN(S(=O)(=O)c3cccc(F)c3)CC2)cc1	none
COc1cc(-c2ccc3oc(-c4ccsc4)c(C#CC4(O)CCCCC4)c3c2)cc(OC)c1OC	none
O=C(COc1ccccc1)NNc1nc2ccccc2s1	AHR activator 50.0
Cc1nn(-c2ccc(F)cc2)c2nc(N)c(C#N)c(-c3cccs3)c12	AHR activator 65
COc1ccc(Cl)cc1NC(=O)c1nnn(CC(=O)Nc2ccc(C)c(C)c2)c1N	none
COc1ccc(/C=N/NC(=O)c2nc(-c3ccccc3)cc(-c3ccccc3)n2)cc1O	AHR activator 52
Cc1ccc(-c2nc3c(Cl)cc(Cl)cc3c(=O)n2O)cc1	AHR activator 65.5
CCN(C[C@H]1N[C@@](Cc2ccccc2)(C(=O)OC)[C@H]2C(=O)N(Cc3ccccc3)C(=O)[C@@H]12)C(=O)C1CCCCC1	none (no result: PolyA inh)
COc1ccc(-c2cc3ncnc(Cl)c3s2)cc1	none
Cn1c(O)c(/C=C2\C=NN=C2c2ccccc2)sc1=S	AHR activator 75
CCOC(=O)C1=CC[C@H]2c3c(c4ccccc4n3C)C[C@H]1N2C	none (no result: PolyA inh)
Cc1ccc(F)cc1NCC(=O)Nc1ccc(Br)cc1	AHR activator 72.0
O=C(COc1ccccc1)NNc1nc2c(F)cccc2s1	none
Cc1cc(Br)cc(Br)c1OCC(=O)NNC(=O)Nc1ccccc1	none
Cc1ccc(C(=O)Nc2cc(Cl)ccc2OC(=O)c2ccc(C)cc2)cc1	AHR activator 53
Cc1cccc(N/C(N)=N/c2nc(C)cc(=O)[nH]2)c1	none
Cc1cc(=O)n2nc(N3CCC(C(=O)NCc4cccc(Br)c4)CC3)sc2n1	none
Cc1cccc2sc(NNC(=O)c3cc(=O)c4ccccc4o3)nc12	AHR activator 67.0
COCCOC(=O)c1[nH]c2c(c1C)C(=O)CC(c1ccc(F)cc1)C2 (stereo not drawn)	none
Cc1noc(C)c1S(=O)(=O)N(CC(=O)NC1CCCC1)c1ccc(C(C)C)cc1	none
CC(NC(=O)c1ccc(Br)cc1Br)c1ccccc1 (stereo not drawn)	PolyA inh 62.4
COc1cc(OC)cc(-c2nc3cc(C)ccc3o2)c1	AHR activator 58
CC(CN1CCN(C/C=C/c2ccccc2)CC1)c1ccccc1 (stereo not drawn)	none
O=C(Nc1cccc(-c2nc3cccnc3s2)c1)c1ccc(Cl)nc1	AHR activator 67.7
Nc1c(C(=O)O)cnc2c(-c3ccc(Cl)cc3)cnn12	AHR activator 98
COc1cc(NC(=O)c2noc3c2CCCC3)c(OC)cc1Cl	AHR activator 55.3
O=C(NNC(=O)c1cc2cc3ccccc3nc2s1)c1cccc(Cl)c1	AHR activator 48
Cc1ccc(N2C(=O)c3ccc(N)cc3C2=O)cc1	AHR activator 51
COc1ccc(Cl)cc1NC(=O)c1noc2c1CCCC2	none
O=C(C[C@H]1C/C=C\CC[C@H](Cc2ccc(F)cc2)C(=O)OC[C@H]2CCCN2C1=O)NCCO	none (no result: PolyA inh)
Cc1ccc2c(c1)c(C)c(C)n2CC(O)Cn1nc(C)cc1C (stereo not drawn)	AHR activator 60.8
CC(=O)c1c(C)[nH]c(C(=O)N(C)CC(=O)Nc2ccc(Cl)c(C(F)(F)F)c2)c1C	none
Cc1cc(NC(=O)CCC(=O)N(c2ccccc2C)C(C(=O)NC2CCCC2)c2ccccc2)no1 (stereo not drawn)	none
CCOc1ccc2nc(NC(=O)CCn3cccc3)sc2c1	AHR activator 58.9
CC(=O)c1c(C)[nH]c(C(=O)CSc2nnc(-c3ccco3)n2Cc2ccccc2)c1C	AHR activator 68.5
NCCc1c(-c2ccccc2)n(-c2ccccc2)c2ccccc12	none (no result: proCasp3 act, AHR activator, proCasp7 act)
COC(=O)c1ccccc1NC(=O)NCc1ccc2c(c1)OCO2	none
CC1=NN(C(N)=S)C(=O)C1N=Nc1ccccc1O (stereo not drawn)	AHR activator 47

Screening data deposited in PubChem by several laboratories.
